The source of these data is ChEMBL document CHEMBL3120088, “Discovery of selective small molecule type III phosphatidylinositol 4-kinase alpha (PI4KIIIα) inhibitors as anti hepatitis C (HCV) agents” (J Med Chem, 2014).

Series [1] has as its system Hepatitis C virus. Put plainly: Antiviral activity against Hepatitis C virus genotype 1a expressed in ET cells after 48 hrs by luciferase reporter gene assay. The class given is functional, organism-based, Hepacivirus hominis, subtype 1a. To be noted: for pIC50: et. (In general: In a reporter assay the amount or activity of a reporter protein is the signal.)
For series [2], the system named is Mus musculus. Put plainly: Toxicity in mouse assessed as pathological changes in thymus at 40 mg/kg/day. The class given is organism-based. The note with it: in vivo. Put shortly:
(§1)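 Mouse repeat-dose toxicity study: 40 mg/kg/day given daily for 14 days. Endpoints were morbidity, mortality, test-article-related changes in stomach, thymus and spleen, and clinical pathology parameters.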

The subject of series [3] is Rattus norvegicus. The experiment in a line: (§2) Cmax in Sprague-Dawley rat at 5 mg/kg, po. The class given is ADME, organism-based. On the set-up: dose 5 mg/kg, route oral. To be noted: in vivo. In short, it runs like this:
(§3)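 Rats were given a single dose of compound formulated in DMSO/cyclodextrin, either intravenously at 1 mg/kg or orally at 5 mg/kg. Each parameter comes from the matching route arm. Dose-normalized AUC is expressed as h kg ng mL⁻¹ mg⁻¹.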

For series [4], the system named is Rattus norvegicus. Put plainly: (§4) Half life in Sprague-Dawley rat at 5 mg/kg, po. Format: ADME, organism-based. On the set-up: dose 5 mg/kg, route oral. To be noted: in vivo. In short, it runs like this: as §3
Series [5] has as its system Mus musculus. The experiment in a line: Toxicity in mouse assessed as pathological changes in stomach at 40 mg/kg/day. The note with it: in vivo. The class given is organism-based. In short, it runs like this: as §1
The subject of series [6] is Rattus norvegicus. The experiment in a line: Half life in Sprague-Dawley rat at 1 mg/kg, iv. Format: ADME, organism-based. On the set-up: dose 1 mg/kg, route intravenous. To be noted: in vivo. In short, it runs like this: as §3
Series [7] relates to Mus musculus. Put plainly: Toxicity in mouse assessed as mortality at 40 mg/kg/day. To be noted: in vivo. The class given is organism-based. Put shortly: as §1
The nature of series [8]: Inhibition of PI3Kdelta (1 to 1044)/6xHis-tagged p85 (1 to 724) (unknown origin) using diC8-PIP2 as substrate preincubated for 30 mins followed by substrate addition measured after 45 to 60 mins. On the set-up: species or system Homo sapiens.
In series [9] the test system is Rattus norvegicus. The experiment in a line: Dose normalized AUC in Sprague-Dawley rat at 1 mg/kg, iv. To be noted: in vivo. Format: ADME, organism-based. On the set-up: dose 1 mg/kg, route intravenous. In short, it runs like this: as §3
Series [10] can be described thus: Inhibition of PI3Kbeta (1 to 1070)/6xHis-tagged p85 (1 to 724) (unknown origin) using diC8-PIP2 as substrate preincubated for 30 mins followed by substrate addition measured after 45 to 60 mins. On the set-up: species or system Homo sapiens.
A short description of series [11]: Inhibition of PI3Kalpha (1 to 1068)/6xHis-tagged p85 (1 to 724) (unknown origin) using diC8-PIP2 as substrate preincubated for 30 mins followed by substrate addition measured after 45 to 60 mins. On the set-up: species or system Homo sapiens.
In series [12] the test system is Rattus norvegicus. The experiment in a line: (§5) Oral bioavailability in Sprague-Dawley rat at 5 mg/kg. To be noted: in vivo. The class given is ADME, organism-based. Put shortly: as §3
Series [13] deals with Hepatitis C virus. The experiment in a line: Antiviral activity against Hepatitis C virus genotype 2a expressed in human Huh-7 Lunet cells after 48 hrs by luciferase reporter gene assay. Format: functional, organism-based, Hepacivirus hominis. To be noted: for pIC50: huh-7.
For series [14], the target named is T1, Phosphatidylinositol 4-kinase alpha (Homo sapiens, UniProt P42356). The experiment in a line: Inhibition of GST-tagged PI4K-alpha (1 to 2044) (unknown origin) using D-myo-phosphatidylinositol as substrate preincubated for 30 mins followed by substrate addition measured after 180 mins by luminescence assay.
Target sequence in this assay (P42356 whole entry, canonical isoform): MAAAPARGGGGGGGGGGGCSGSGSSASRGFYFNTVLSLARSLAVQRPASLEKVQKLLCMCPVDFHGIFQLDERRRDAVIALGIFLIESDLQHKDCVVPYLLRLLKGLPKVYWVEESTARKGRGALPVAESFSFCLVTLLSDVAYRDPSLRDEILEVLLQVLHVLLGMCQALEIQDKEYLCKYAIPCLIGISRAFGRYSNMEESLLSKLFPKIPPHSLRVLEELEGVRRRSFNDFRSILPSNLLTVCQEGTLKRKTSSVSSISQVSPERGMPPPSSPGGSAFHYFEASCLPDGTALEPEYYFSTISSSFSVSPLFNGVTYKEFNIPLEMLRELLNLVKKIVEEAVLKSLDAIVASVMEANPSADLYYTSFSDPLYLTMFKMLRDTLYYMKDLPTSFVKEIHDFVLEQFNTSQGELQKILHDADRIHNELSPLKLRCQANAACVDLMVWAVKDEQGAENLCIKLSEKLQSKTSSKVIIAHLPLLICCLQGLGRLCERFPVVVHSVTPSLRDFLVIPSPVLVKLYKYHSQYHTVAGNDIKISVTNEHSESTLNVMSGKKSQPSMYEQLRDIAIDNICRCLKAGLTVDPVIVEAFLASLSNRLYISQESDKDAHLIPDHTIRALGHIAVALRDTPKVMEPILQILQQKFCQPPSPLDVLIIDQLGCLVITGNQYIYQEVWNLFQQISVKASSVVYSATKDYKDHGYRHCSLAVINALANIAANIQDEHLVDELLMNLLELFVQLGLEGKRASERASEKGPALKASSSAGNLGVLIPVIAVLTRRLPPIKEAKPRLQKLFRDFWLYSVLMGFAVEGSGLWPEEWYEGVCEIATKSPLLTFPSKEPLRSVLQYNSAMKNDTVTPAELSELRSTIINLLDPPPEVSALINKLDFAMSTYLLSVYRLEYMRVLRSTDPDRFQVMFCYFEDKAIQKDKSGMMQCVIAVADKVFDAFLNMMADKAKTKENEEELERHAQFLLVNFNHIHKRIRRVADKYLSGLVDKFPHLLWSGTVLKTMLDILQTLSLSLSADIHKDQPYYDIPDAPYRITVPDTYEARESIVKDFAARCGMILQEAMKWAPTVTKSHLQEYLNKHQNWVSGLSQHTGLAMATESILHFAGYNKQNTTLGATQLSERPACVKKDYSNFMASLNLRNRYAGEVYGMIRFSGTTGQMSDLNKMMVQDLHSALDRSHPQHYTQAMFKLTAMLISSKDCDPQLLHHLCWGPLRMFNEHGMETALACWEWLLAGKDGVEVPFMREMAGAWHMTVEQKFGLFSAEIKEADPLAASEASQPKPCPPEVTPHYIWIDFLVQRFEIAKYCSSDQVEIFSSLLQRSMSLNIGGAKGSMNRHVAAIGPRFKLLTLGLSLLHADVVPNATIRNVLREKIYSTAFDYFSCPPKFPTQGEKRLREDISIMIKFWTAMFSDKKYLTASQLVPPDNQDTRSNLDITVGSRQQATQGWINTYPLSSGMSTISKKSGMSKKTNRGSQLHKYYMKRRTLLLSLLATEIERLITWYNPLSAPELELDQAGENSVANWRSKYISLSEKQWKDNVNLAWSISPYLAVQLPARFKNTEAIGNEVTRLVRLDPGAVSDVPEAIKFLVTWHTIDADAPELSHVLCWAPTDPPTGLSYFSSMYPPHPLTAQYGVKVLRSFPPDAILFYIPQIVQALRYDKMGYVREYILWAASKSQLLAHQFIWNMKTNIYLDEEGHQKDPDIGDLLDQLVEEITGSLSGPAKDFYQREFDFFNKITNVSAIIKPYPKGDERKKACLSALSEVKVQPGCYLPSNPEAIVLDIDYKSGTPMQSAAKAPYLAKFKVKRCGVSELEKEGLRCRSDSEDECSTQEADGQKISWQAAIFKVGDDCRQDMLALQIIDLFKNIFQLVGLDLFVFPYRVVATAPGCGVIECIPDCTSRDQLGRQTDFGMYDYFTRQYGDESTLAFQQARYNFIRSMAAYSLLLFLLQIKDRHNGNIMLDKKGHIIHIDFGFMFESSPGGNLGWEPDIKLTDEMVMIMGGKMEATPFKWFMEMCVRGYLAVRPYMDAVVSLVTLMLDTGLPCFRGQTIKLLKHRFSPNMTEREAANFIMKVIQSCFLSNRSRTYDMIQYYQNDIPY
Series [15] addresses Phosphatidylinositol 4,5-bisphosphate 3-kinase catalytic subunit gamma isoform (Homo sapiens, UniProt P48736).
Series [16] deals with Mus musculus. The experiment in a line: Toxicity in mouse assessed as morbidity at 40 mg/kg/day. The class given is organism-based. To be noted: in vivo. Put shortly: as §1
Series [17] in a line: Toxicity in mouse after 14 days. The class given is organism-based. To be noted: in vivo. Put shortly:
as §1

For series [18], the system named is Rattus norvegicus. The experiment in a line: (§6) Tmax in Sprague-Dawley rat at 5 mg/kg, po. The class given is ADME, organism-based. On the set-up: dose 5 mg/kg, route oral. To be noted: in vivo. In short, it runs like this: as §3
Series [19] deals with Mus musculus. Put plainly: Toxicity in mouse assessed as pathological changes in spleen at 40 mg/kg/day. The note with it: in vivo. Format: organism-based. Put shortly:
as §1

For series [20], the system named is Rattus norvegicus. Put plainly: Dose normalized AUC in Sprague-Dawley rat at 5 mg/kg, po. The class given is ADME, organism-based. On the set-up: dose 5 mg/kg, route oral. To be noted: in vivo. Put shortly:
as §3

Series [21] relates to Rattus norvegicus. Put plainly: (§7) Volume of distribution at steady state in Sprague-Dawley rat at 1 mg/kg, iv. Format: ADME, organism-based. On the set-up: dose 1 mg/kg, route intravenous. To be noted: in vivo. In short, it runs like this:
as §3

The subject of series [22] is Hepatitis C virus. The experiment in a line: Antiviral activity against Hepatitis C virus genotype 1b expressed in ET cells after 48 hrs by luciferase reporter gene assay. Format: functional, organism-based, Hepacivirus hominis. The note with it: for pIC50: et.
Series [23] is described as follows: Inhibition of 6xHis-tagged PI4K-beta (13 to 828) 316 to 330 deletion mutant (unknown origin) using D-myo-phosphatidylinositol as substrate preincubated for 30 mins followed by substrate addition measured after 180 mins by luminescence assay. On the set-up: species or system Homo sapiens.
Series [24] can be described thus: as §2. Format: ADME, organism-based. On the set-up: dose 5 mg/kg, route oral. To be noted: Sprague-Dawley, in vivo. Put shortly: as §3
The nature of series [25]: as §4. Format: ADME, organism-based. On the set-up: dose 5 mg/kg, route oral. The note with it: Sprague-Dawley, in vivo. In short, it runs like this:
as §3

Series [26] can be described thus: as §5. Format: ADME, organism-based. To be noted: Sprague-Dawley, in vivo. In short, it runs like this: as §3
Series [27] is described as follows: as §6. Format: ADME, organism-based. On the set-up: dose 5 mg/kg, route oral. To be noted: Sprague-Dawley, in vivo. Put shortly:
as §3

Series [28] is described as follows: AUC in Sprague-Dawley rat at 5 mg/kg, po. Format: ADME, organism-based. To be noted: plasma. On the set-up: dose 5 mg/kg, route oral. Put shortly: as §3
Series [29] in a line: Thermodynamic stability of the compound in DMSO assessed as decomposition at 80 degC after 6 days. The class given is physicochemical. To be noted: 144 h.
Series [30] in a line: Thermodynamic stability of the compound in DMSO assessed as interconversion at 80 degC after 6 days. The class given is physicochemical. To be noted: 144 h.
Series [31] in a line: Clearance in Sprague-Dawley rat at 1 mg/kg, iv. On the set-up: dose 1 mg/kg, route intravenous. Format: ADME, organism-based. The note with it: in vivo. In short, it runs like this:
as §3

The nature of series [32]: as §7. The class given is ADME, organism-based. On the set-up: dose 1 mg/kg, route intravenous. The note with it: Sprague-Dawley, in vivo, read-out: Vdss. In short, it runs like this:
as §3

Series [33] concerns the target T1, Phosphatidylinositol 4-kinase alpha. The experiment in a line: Competitive inhibition of GST-tagged PI4K-alpha (1 to 2044) (unknown origin) in presence of ATP.
Setting [34] is: Hepatitis C virus, genotype 1b, ET, 48 h.

Calls of active or inactive are those of the source. No cut-off for these calls is given here.

Phosphatidylinositol 4,5-bisphosphate 3-kinase catalytic subunit gamma isoform, sequence (P48736 whole entry, canonical isoform): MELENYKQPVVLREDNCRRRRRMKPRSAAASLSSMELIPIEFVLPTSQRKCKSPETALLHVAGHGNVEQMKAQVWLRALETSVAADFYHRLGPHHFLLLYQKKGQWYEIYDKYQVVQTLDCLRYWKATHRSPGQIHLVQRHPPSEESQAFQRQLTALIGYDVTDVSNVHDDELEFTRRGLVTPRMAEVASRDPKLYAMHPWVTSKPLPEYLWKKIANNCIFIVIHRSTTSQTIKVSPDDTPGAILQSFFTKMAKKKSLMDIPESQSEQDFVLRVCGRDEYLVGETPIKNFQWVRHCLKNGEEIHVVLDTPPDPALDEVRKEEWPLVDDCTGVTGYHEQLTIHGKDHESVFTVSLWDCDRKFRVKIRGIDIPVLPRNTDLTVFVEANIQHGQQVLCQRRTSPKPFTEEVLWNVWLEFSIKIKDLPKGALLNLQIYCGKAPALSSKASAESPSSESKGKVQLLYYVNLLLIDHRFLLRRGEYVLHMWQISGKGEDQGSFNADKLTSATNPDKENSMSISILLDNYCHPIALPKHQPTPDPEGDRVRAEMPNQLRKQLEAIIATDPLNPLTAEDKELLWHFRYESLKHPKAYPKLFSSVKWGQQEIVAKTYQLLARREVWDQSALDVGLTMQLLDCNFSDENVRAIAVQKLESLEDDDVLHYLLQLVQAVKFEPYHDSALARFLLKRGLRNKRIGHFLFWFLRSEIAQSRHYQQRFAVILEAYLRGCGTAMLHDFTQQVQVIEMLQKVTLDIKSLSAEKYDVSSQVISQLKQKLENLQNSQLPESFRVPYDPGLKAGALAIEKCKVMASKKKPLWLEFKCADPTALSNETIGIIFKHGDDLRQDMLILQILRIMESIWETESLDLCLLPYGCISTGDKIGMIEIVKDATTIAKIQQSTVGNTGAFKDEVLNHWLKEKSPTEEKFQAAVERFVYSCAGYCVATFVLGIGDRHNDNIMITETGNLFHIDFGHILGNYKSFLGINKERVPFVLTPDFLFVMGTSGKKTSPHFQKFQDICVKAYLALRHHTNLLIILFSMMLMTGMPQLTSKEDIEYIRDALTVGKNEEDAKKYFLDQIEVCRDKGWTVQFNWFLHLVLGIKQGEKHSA

Regarding `COc1ncc(-c2ccc3nc(N)n(-c4ccccc4C(F)(F)F)c(=O)c3c2)cc1S(=O)(=O)Nc1ccc(F)cc1F` (atropisomer aS), the pIC50 (usually −log10 of the IC50, conventionally taken in molar units) is recorded as 7.9 with Hepatitis C virus [1]; 5.6 in series [8]; 5.1 in series [10]; 5.6 in series [11]; 7.9 in the series with Hepatitis C virus [13]; 8.6 in the series with Hepatitis C virus [22]. For the same molecule, the pIC50 in [23] stood at 6. Moreover, the Activity entry with Mus musculus [2], in the series with Mus musculus [5], in the series on Mus musculus [7], in the series with Mus musculus [16] and in the series on Mus musculus [19] was “Toxic” throughout. Further, in the series on Rattus norvegicus [3], the Cmax (as a rule, the maximum level reached in the sampled fluid or tissue) was found to be 1556 ng/mL. Also, the t1/2 with Rattus norvegicus [4] worked out at 4 h; with Rattus norvegicus [6], 1.3 h. The AUC/dose in the series on Rattus norvegicus [9] worked out at 3695 kg·ng·h/mL/mg; in the series with Rattus norvegicus [20], 3626 kg·ng·h/mL/mg. In addition, in the series with Rattus norvegicus [12], the F came out at 98%. Moreover, the IC50 (as a rule, the concentration that inhibits the measured activity by half) is 5.01 nM in series [14] and 2510 nM in [15]. For the same molecule, the MTD at 336 h in [17] came out at 50 mg/kg. For the same molecule, the Tmax (as a rule, the time from dosing to the highest level) in the series on Rattus norvegicus [18] is 4.25 h. In addition, the Vdss (as a rule, the apparent volume that relates the amount in the body to the concentration in plasma or blood) in the series with Rattus norvegicus [21] amounted to 0.34 L/kg.

In turn, `COc1ncc(-c2ccc3nc(N)n(-c4ccccc4)c(=O)c3c2)cc1NS(=O)(=O)c1ccc(F)cc1F` showed a Cmax in series [24] of 3580 ng/mL. Moreover, in [25], the half-life (as a rule, how long it takes for the measured level to halve) is 6.7 h. The pIC50 in series [8] was 8.2; in [10], 7; in [11], 8.2; in series [23] it was 7.2. The bioavailability – broadly, dose-corrected exposure relative to a reference, in per cent – in series [26] worked out at 60%. Besides, the IC50 in series [14] is 1.58 nM; in series [15], 3.98 nM; with Hepatitis C virus [22] (setting [34]), 0.501 nM. For the same molecule, the Tmax in series [27] is 6 h. Moreover, the AUC (commonly concentration integrated over time) in series [28] amounted to 60200 ng·h/mL.

With `COc1ncc(-c2ccc3nc(N)n(-c4ccccc4C(F)(F)F)c(=O)c3c2)cc1S(=O)(=O)Nc1ccc(F)cc1F` (atropisomer aR), the pIC50 came out at 6.9 in the series with Hepatitis C virus [1]; 5 in series [8]; 4.8 in series [10]; 5.5 in series [11]; 7.1 in the series with Hepatitis C virus [13]; 7.8 in the series on Hepatitis C virus [22]. Besides, in [23], the pIC50 was determined as 5.3. Also, the Stability result in [29] and in series [30] was “Stable” in each case. The clearance (usually the rate of elimination divided by the concentration) in series [31] came to 2.5 mL/min/kg. For the same molecule, the Cmax with Rattus norvegicus [3] was found to be 4429 ng/mL. For the same molecule, in [25], the half-life was 2.7 h. This molecule also displayed a t1/2 in the series with Rattus norvegicus [6] of 3.5 h. Further, the AUC/dose turned out to be 7113 kg·ng·h/mL/mg with Rattus norvegicus [9] and 9985 kg·ng·h/mL/mg in the series with Rattus norvegicus [20]. Besides, in [26], the bioavailability is over 100%. The IC50 is 126 nM in [14] and 3160 nM in [15]. For the same molecule, in [27], the Tmax was 3 h. For the same molecule, in series [32], the Vd amounted to 0.55 L/kg.

Turning to `COc1ncc(-c2ccc3nc(N)c(-c4ccc(N5CCOCC5)cc4)cc3c2)cc1NS(=O)(=O)c1ccc(F)cc1F`, the EC50 (as a rule, the concentration that produces a half-maximal response) in the series on Hepatitis C virus [1] (Hepatitis C virus, subtype 1a, ET, 48 h) was 31.6 nM; in the series with Hepatitis C virus [13] (Hepatitis C virus, genotype 2a, Huh-7, 48 h), 20 nM; in the series with Hepatitis C virus [22] (setting [34]) it was 3.98 nM. In [24], this molecule returned a Cmax of 1390 ng/mL. Further, the half-life in series [25] is 2.39 h. Also, in series [33], the inhibition entry is “Active”. For the same molecule, the pIC50 stood at 6.2 in series [8], 5 in series [10], 5.6 in series [11] and 5.5 in series [23]. Further, the bioavailability in series [26] turned out to be 38%. Further, the IC50 was 39.8 nM in series [14] and 631 nM in [15]. In [27], the Tmax was 0.67 h. In series [28], this molecule returned an AUC of 5000 ng·h/mL.
